Test results as given in ChEMBL document CHEMBL2417509, “Synthesis and biological evaluation of prodigiosene conjugates of porphyrin, estrone and 4-hydroxytamoxifen” (2013).

Assays:
Format in all cases: functional
OVCAR-4 = experiment: Cytotoxicity against human OVCAR4 cells after 2 days by sulforhodamine B assay; conditions: OVCAR-4, 48 h
Summary of the method: (§1)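 NCI60 multi-dose screen, 59 human tumour lines available. Cells exposed to compound across a 5-log mol/L concentration range for 2 days, then fixed and stained with sulphorhodamine B, optical density read. Growth inhibition calculated against time-zero control and untreated cells. GI50 derived from the dose series, average of two replicates.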

[1] = Cytotoxicity against human NCI-ADR-RES cells after 2 days by sulforhodamine B assay; conditions: 48 h; summary of the method: as §1
SW-620 = experiment: Cytotoxicity against human SW620 cells after 2 days by sulforhodamine B assay; conditions: SW-620, 48 h
Summary of the method: (§2)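 NCI DTP NCI60 multi-dose screen (59 human tumour lines available). Cells exposed to compound over a 5-log mol/L concentration range for 2 days, then fixed and stained with sulphorhodamine B, with optical density read. Growth inhibition calculated relative to time-zero cells and untreated cells, giving GI50 (half-maximal growth inhibition concentration). Average of two replicates.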

786-0 = experiment: Cytotoxicity against human 786-0 cells after 2 days by sulforhodamine B assay; conditions: 786-0, 48 h; summary of the method: as §1
A498 = experiment: Cytotoxicity against human A498 cells after 2 days by sulforhodamine B assay; conditions: A498, 48 h; summary of the method: as §1
KM12 = experiment: Cytotoxicity against human KM12 cells after 2 days by sulforhodamine B assay; conditions: KM12, 48 h; summary of the method: as §1
SN12C = experiment: Cytotoxicity against human SN12C cells after 2 days by sulforhodamine B assay; conditions: 48 h; summary of the method: as §1
SK-MEL-5 = experiment: Cytotoxicity against human SK-MEL-5 cells after 2 days by sulforhodamine B assay; conditions: SK-MEL-5, 48 h; summary of the method: as §1
LOX IMVI = experiment: Cytotoxicity against human LOXIMVI cells after 2 days by sulforhodamine B assay; conditions: 48 h; summary of the method: as §1
ACHN = experiment: Cytotoxicity against human ACHN cells after 2 days by sulforhodamine B assay; conditions: 48 h; summary of the method: as §1
OVCAR-8 = experiment: Cytotoxicity against human OVCAR8 cells after 2 days by sulforhodamine B assay; conditions: OVCAR-8, 48 h; summary of the method: as §1
IGROV-1 = experiment: Cytotoxicity against human IGROV1 cells after 2 days by sulforhodamine B assay; conditions: IGROV-1, 48 h; summary of the method: as §1
SK-OV-3 = experiment: Cytotoxicity against human SKOV3 cells after 2 days by sulforhodamine B assay; conditions: SK-OV-3, 48 h; summary of the method: as §1
HT-29 = experiment: Cytotoxicity against human HT-29 cells after 2 days by sulforhodamine B assay; conditions: HT-29, 48 h; summary of the method: as §1
HOP-62 = experiment: Cytotoxicity against human HOP62 cells after 2 days by sulforhodamine B assay; conditions: HOP-62, 48 h; summary of the method: as §1
UACC-62 = experiment: Cytotoxicity against human UACC62 cells after 2 days by sulforhodamine B assay; conditions: UACC-62, 48 h; summary of the method: as §2
TK-10 = experiment: Cytotoxicity against human TK10 cells after 2 days by sulforhodamine B assay; conditions: TK-10, 48 h; summary of the method: as §2
CAKI-1 = experiment: Cytotoxicity against human CAKI-1 cells after 2 days by sulforhodamine B assay; conditions: CAKI-1, 48 h; summary of the method: as §1
SK-MEL-28 = experiment: Cytotoxicity against human SK-MEL-28 cells after 2 days by sulforhodamine B assay; conditions: SK-MEL-28, 48 h; summary of the method: as §1
U-251 = experiment: Cytotoxicity against human U251 cells after 2 days by sulforhodamine B assay; conditions: U-251, 48 h; summary of the method: as §2
SF-295 = experiment: Cytotoxicity against human SF295 cells after 2 days by sulforhodamine B assay; conditions: SF-295, 48 h; summary of the method: as §1
OVCAR-3 = experiment: Cytotoxicity against human OVCAR3 cells after 2 days by sulforhodamine B assay; conditions: OVCAR-3, 48 h; summary of the method: as §1
T47D = experiment: Cytotoxicity against human T47D cells after 2 days by sulforhodamine B assay; conditions: 48 h; summary of the method: as §2
SNB-19 = experiment: Cytotoxicity against human SNB19 cells after 2 days by sulforhodamine B assay; conditions: SNB-19, 48 h; summary of the method: as §2
UACC-257 = experiment: Cytotoxicity against human UACC257 cells after 2 days by sulforhodamine B assay; conditions: UACC-257, 48 h; summary of the method: as §2
COLO 205 = experiment: Cytotoxicity against human COLO205 cells after 2 days by sulforhodamine B assay; conditions: COLO 205, 48 h; summary of the method: as §1
SR = experiment: Cytotoxicity against human SR cells after 2 days by sulforhodamine B assay; conditions: 48 h; summary of the method: as §2
SNB-75 = experiment: Cytotoxicity against human SNB75 cells after 2 days by sulforhodamine B assay; conditions: SNB-75, 48 h; summary of the method: as §2
NCI-H522 = experiment: Cytotoxicity against human NCI-H522 cells after 2 days by sulforhodamine B assay; conditions: NCI-H522, 48 h; summary of the method: as §1
UO-31 = experiment: Cytotoxicity against human UO31 cells after 2 days by sulforhodamine B assay; conditions: UO-31, 48 h; summary of the method: as §2
M14 = experiment: Cytotoxicity against human M14 cells after 2 days by sulforhodamine B assay; conditions: M14, 48 h; summary of the method: as §1
[2] = read-out: LC50 (the source's name)

SMILES: COc1cc(-c2ccc[nH]2)[nH]c1/C=C1\N=C(C)C(C(=O)CCC(=O)Oc2ccc3c(c2)CC[C@@H]2[C@@H]3CC[C@]3(C)C(=O)CC[C@@H]23)=C1C
- GI50 (OVCAR-4): 20.9 µM
- LC50 (concentration killing 50% of cells) (OVCAR-4): > 100 µM
- TGI (OVCAR-4): > 100 µM
- GI50 [1]: 13.1 µM
- TGI [1]: > 100 µM
- CC50 [1, 2]: > 100 µM
- GI50 (SW-620): 0.77 µM
- LC50 (concentration killing 50% of cells) (SW-620): > 100 µM
- TGI (SW-620): > 100 µM
- GI50 (786-0): 5.99 µM
- LC50 (concentration killing 50% of cells) (786-0): > 100 µM
- TGI (786-0): 40 µM
- GI50 (A498): 8.49 µM
- LC50 (A498): > 100 µM
- TGI (A498): 59.1 µM
- GI50 (KM12): 6.25 µM
- LC50 (KM12): > 100 µM
- TGI (KM12): > 100 µM
- GI50 (SN12C): 5.21 µM
- TGI (SN12C): > 100 µM
- CC50 (SN12C; [2]): > 100 µM
- GI50 (SK-MEL-5): 3.5 µM
- LC50 (concentration killing 50% of cells) (SK-MEL-5): 68.8 µM
- TGI (SK-MEL-5): 19.6 µM
- GI50 (LOX IMVI): 1.17 µM
- LC50 (LOX IMVI): 21.2 µM
- TGI (LOX IMVI): 3.56 µM
- GI50 (ACHN): 5.83 µM
- LC50 (concentration killing 50% of cells) (ACHN): > 100 µM
- TGI (ACHN): > 100 µM
- GI50 (OVCAR-8): 8.36 µM
- LC50 (OVCAR-8): > 100 µM
- TGI (OVCAR-8): > 100 µM
- GI50 (IGROV-1): 8.4 µM
- LC50 (IGROV-1): > 100 µM
- TGI (IGROV-1): > 100 µM
- GI50 (SK-OV-3): > 100 µM
- LC50 (concentration killing 50% of starting cells) (SK-OV-3): > 100 µM
- TGI (SK-OV-3): > 100 µM
- GI50 (HT-29): 0.87 µM
- LC50 (HT-29): > 100 µM
- TGI (HT-29): > 100 µM
- GI50 (HOP-62): 18.3 µM
- TGI (HOP-62): 65.9 µM
- CC50 (HOP-62; [2]): > 100 µM
- GI50 (UACC-62): 3.71 µM
- TGI (UACC-62): 17.6 µM
- CC50 (UACC-62; [2]): 65.1 µM
- GI50 (TK-10): 27.8 µM
- LC50 (TK-10): > 100 µM
- TGI (TK-10): > 100 µM
- GI50 (CAKI-1): 9.05 µM
- LC50 (concentration killing 50% of the cells present at time zero) (CAKI-1): > 100 µM
- TGI (CAKI-1): > 100 µM
- GI50 (SK-MEL-28): 75 µM
- LC50 (SK-MEL-28): > 100 µM
- TGI (SK-MEL-28): > 100 µM
- GI50 (U-251): 3.41 µM
- LC50 (U-251): > 100 µM
- TGI (U-251): > 100 µM
- GI50 (SF-295): 21.4 µM
- LC50 (SF-295): > 100 µM
- TGI (SF-295): 85.4 µM
- GI50 (OVCAR-3): 17.6 µM
- LC50 (OVCAR-3): > 100 µM
- TGI (OVCAR-3): > 100 µM
- GI50 (T47D): 15.4 µM
- LC50 (concentration killing 50% of cells) (T47D): > 100 µM
- TGI (T47D): > 100 µM
- GI50 (SNB-19): 18.4 µM
- TGI (SNB-19): > 100 µM
- CC50 (SNB-19; [2]): > 100 µM
- GI50 (UACC-257): 97.6 µM
- TGI (UACC-257): > 100 µM
- CC50 (UACC-257; [2]): > 100 µM
- GI50 (COLO 205): 21.6 µM
- LC50 (concentration killing 50% of cells) (COLO 205): > 100 µM
- TGI (COLO 205): > 100 µM
- GI50 (SR): 0.72 µM
- LC50 (concentration giving 50% net cell kill) (SR): > 100 µM
- TGI (SR): > 100 µM
- GI50 (SNB-75): 59.1 µM
- LC50 (concentration killing 50% of starting cells) (SNB-75): > 100 µM
- TGI (SNB-75): > 100 µM
- GI50 (NCI-H522): 4.68 µM
- LC50 (NCI-H522): > 100 µM
- TGI (NCI-H522): 60.1 µM
- GI50 (UO-31): 4.15 µM
- LC50 (UO-31): > 100 µM
- TGI (UO-31): 31 µM
- GI50 (M14): 12.4 µM
- TGI (M14): 33.4 µM
- CC50 (M14; [2]): 91.2 µM
